Published values pooled from the literature.
Protocols differ between the studies behind these lines.
KIT D816V: Mast/stem cell growth factor receptor Kit (KIT, Homo sapiens, UniProt P10721, D816V)
KIT D816H: Mast/stem cell growth factor receptor Kit (KIT, Homo sapiens, UniProt P10721, D816H)
KIT T670I/V559D: Mast/stem cell growth factor receptor Kit (KIT, Homo sapiens, UniProt P10721, T670I/V559D)
KIT V559D: Mast/stem cell growth factor receptor Kit (KIT, Homo sapiens, UniProt P10721, V559D)
KIT autoinhibited: Mast/stem cell growth factor receptor Kit, autoinhibited (KIT, Homo sapiens, UniProt P10721)
KIT L576P: Mast/stem cell growth factor receptor Kit (KIT, Homo sapiens, UniProt P10721, L576P)
KIT V559D/V654A: Mast/stem cell growth factor receptor Kit (KIT, Homo sapiens, UniProt P10721, V559D/V654A)

With `COc1cnc(Nc2cccc(S(N)(=O)=O)c2)nc1N1CCN(c2ccccc2)CC1` the remaining binding was 92% (KIT D816V; binding; competition with immobilised ligand; 1 µM).
`Cc1cnc(Nc2ccc(C(=O)N3CCC(N4CCCC4)CC3)cc2)nc1-c1cc2ccccc2s1` gave a remaining binding of 7.8% (KIT D816H; binding; competition with immobilised ligand; 1 µM).
For `NS(=O)(=O)c1cc(NC(=O)C2(c3ccccc3Cl)CC2)ccc1Oc1cccc(Cl)c1`, the remaining binding was 85% (KIT T670I/V559D; cell-free assay; competition with immobilised ligand; 1 µM).
`CC1CCCN1c1nccc(-c2cnn3ncccc23)n1` (stereo not drawn) gave a remaining binding of 100% (KIT T670I/V559D; binding; 1 µM).
`CC(C)(C)c1ccc(-c2nc(CBr)nn2-c2cccc(O)c2)cc1` gave a remaining binding of 95% (KIT T670I/V559D; cell-free assay; competition with immobilised ligand; 10 µM).
The remaining binding of `COc1ncc2cc3ccccc3nc2c1C#N` is reported as 92% (Mast/stem cell growth factor receptor Kit (KIT, Homo sapiens, UniProt P10721); cell-free assay; competition with immobilised ligand; 5 µM).
For `CN(CCCC(F)(F)F)c1nccc(-c2cnn3ncccc23)n1`, the remaining binding was 100% (KIT V559D; binding; 1 µM).
`CCN1CCN(Cc2ccc(C(=O)Nc3ccc(C)c(Oc4ccc5c(c4)CC(=O)N5)c3)cc2C(F)(F)F)CC1` gave a remaining binding of 100% (KIT autoinhibited; binding; competition with immobilised ligand; 1 µM).
`CCCCN(CCCC)C(=O)CN1C[C@@H](c2cc(OC)c3c(c2)OCO3)[C@H](C(=O)O)[C@H]1CC(C)(C)CCC` gave a remaining binding of 79% (KIT T670I/V559D; cell-free assay; competition with immobilised ligand; 1 µM).
The remaining binding of `COc1cnc(Nc2cccc(S(N)(=O)=O)c2)nc1N1CCN(c2ccccc2)C(=O)C1` is reported as 100% (KIT L576P; binding; competition with immobilised ligand; 1 µM).
`CN1CCN(c2ccc(Nc3nccc(-c4cccc([N+](=O)[O-])c4)n3)cc2C(F)(F)F)CC1` has a remaining binding of 0% (KIT V559D; binding; 10 µM).
`O=C(Nc1cccnn1)N1CC(C/C=C/c2cncc(Oc3ccc(C(F)(F)F)cn3)n2)C1` has a remaining binding of 100% (KIT V559D/V654A; cell-free assay; competition with immobilised ligand; 1 µM).
For `Cc1cnn2ncc(-c3ccnc(N(C)C)n3)c2c1`, the remaining binding was 100% (KIT L576P; binding; 1 µM).
For `C[C@@H](c1ccc(-n2cnc3c(N)ncnc32)cc1)N1CCc2nn(C)c(Cc3ccccc3)c2C1=O`, the remaining binding was 64% (KIT D816H; binding; competition with immobilised ligand; 0.1 µM).
With `N[C@H]1CCN(c2nccc(-c3cnn4ncccc34)n2)C1` the remaining binding was 87% (KIT D816V; binding; 1 µM).
With `CCC(=O)N[C@@H]1CC[C@H](C(=O)N(C)c2ccc(-c3nc4ccccc4o3)cc2)C1` the remaining binding was 89% (KIT D816V; cell-free assay; competition with immobilised ligand; 1 µM).
`O=C(c1ccc(Nc2ncc(Cl)c(-c3cc4ccccc4s3)n2)cc1)N1CCC(N2CCCC2)CC1` gave a remaining binding of 74% (KIT autoinhibited; binding; competition with immobilised ligand; 1 µM).
With `O=C(NCC1CCOCC1)c1n[nH]cc1NC(=O)c1c(F)cccc1F` the remaining binding was 90% (KIT V559D/V654A; binding; competition with immobilised ligand; 1 µM).
`CC(=O)c1c(NS(C)(=O)=O)c2cc(-c3ccc(Cl)cc3)c(-c3ccc(Cl)cc3Cl)nc2n(C)c1=O` has a remaining binding of 89% (KIT V559D/V654A; cell-free assay; competition with immobilised ligand; 1 µM).
The remaining binding of `O=C(NCCCN1CCOCC1)c1ccc(Nc2nccc(-c3cc4ccccc4s3)n2)cc1` is reported as 36% (Mast/stem cell growth factor receptor Kit (KIT, Homo sapiens, UniProt P10721, A829P); binding; competition with immobilised ligand; 1 µM).
The remaining binding of `CNC(=O)c1ccc(Nc2ncc(C(F)(F)F)c(NCc3nccnc3N(C)S(C)(=O)=O)n2)cc1` is reported as 71% (KIT D816H; cell-free assay; competition with immobilised ligand; 0.1 µM).
`COc1ccnn2ncc(-c3ccnc(N(C)C)n3)c12` has a remaining binding of 100% (KIT V559D; binding; 1 µM).
With `CNC(=O)Nc1ccc2c(c1)CC[C@@]21OC(=O)N(CC(=O)N(Cc2ccc(F)cc2)[C@@H](C)C(F)(F)F)C1=O` the remaining binding was 90% (KIT V559D/V654A; cell-free assay; competition with immobilised ligand; 1 µM).
`c1cnn2ncc(-c3ccnc(N4CCC45COC5)n3)c2c1` has a remaining binding of 84% (KIT T670I/V559D; binding; 1 µM).
